Scp-1 inhibitor = Scp-1 phosphatase inhibitors, primary screen, biochemical, colorimetric, uHTS | inhibition, % at 20 µM | 0.88% of 340,000 active | Recombinant Scp1, phosphopeptide, malachite green phosphate absorbance | Carboxy-terminal domain RNA polymerase II polypeptide A small phosphatase 1 (Homo …;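 active means inhibition above about 50% at 20 µM, limit read from the data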;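 further: plate controls were DMSO wells with enzyme for no effect and wells lacking enzyme for full effect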
Target sequence (Q9GZU7 76-261 limits assumed): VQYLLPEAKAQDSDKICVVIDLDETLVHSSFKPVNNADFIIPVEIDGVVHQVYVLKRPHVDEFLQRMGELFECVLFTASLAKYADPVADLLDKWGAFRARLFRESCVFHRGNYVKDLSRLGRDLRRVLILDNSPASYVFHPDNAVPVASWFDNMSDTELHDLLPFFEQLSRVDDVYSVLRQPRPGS
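Test system: SCP-1 phosphatase catalytic domain, residues 76-261 | Compound dosing: One concentration, 20 µM, with 1.0% DMSO | Schedule: 45 min room-temperature reaction, 5 min colour, 30 min stabiliser | Detection: Absorbance at 630 nm | Read-out basis: % inhibition of SCP-1 phosphate liberation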
STEP inh = STEP phosphatase inhibitors, primary screen, biochemical, fluorescence intensity, uHTS. Tyrosine-protein phosphatase non-receptor type 5 (Homo sapiens), P54829. recombinant STEP, OMFP fluorogenic substrate. inhibition, % at 20 µM. 0.25% of 360,000 active. AID 588621, 2011;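 active means inhibition at 20 µM, scaled per plate between control wells, above about 37%, limit read from the data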;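 further: 0% = DMSO with enzyme and substrate and 100% = substrate only without enzyme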
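System: STEP (striatal-enriched tyrosine phosphatase) enzyme, cell-free; medium: Bis-Tris pH 6.0 buffer with DTT, detergent; dosing: 20 µM, 1% DMSO; times: reaction 20 min, ambient temperature; detection: fluorescence, 480/540 nm; read-out basis: normalized % inhibition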
Rpn11 block = Rpn11 (PSMD14) deubiquitinase inhibitors, primary screen, biochemical, fluorescence polarization, uHTS | human 26S proteasome, Ub4-pepOG fluorescence polarization; 20S core pre-blocked with epoxomicin | inhibition, % at 20 µM | 0.59% of 360,000 active;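 active means inhibition at 20 µM, scaled to each plate's controls, above about 33%, limit read from the data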
DNMT1 block = human DNMT1 methyltransferase inhibitors, primary screen, biochemical, molecular beacon, fluorescence, HinP1I cleavage, uHTS. DNA (cytosine-5)-methyltransferase 1 (Homo sapiens), P26358. inhibition (reported as % activation of signal), % at 10 µM. 0.83% of 360,000 active; in the data active means inhibition above about 50%
LMPTP inh = LMPTP phosphatase inhibitors, primary screen, biochemical, fluorescence intensity, uHTS. Low molecular weight phosphotyrosine protein phosphatase (Homo sapiens), P24666. recombinant LMPTP-A, OMFP fluorogenic substrate. inhibition, % at 20 µM. 0.22% of 360,000 active. AID 651560, 2012;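 active means compounds that cut the enzyme signal by at least half of the control window in the single-dose screen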;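 further: plate controls were DMSO wells with enzyme plus substrate for no effect and substrate without enzyme for full effect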
Target sequence (P24666 whole entry, looked up): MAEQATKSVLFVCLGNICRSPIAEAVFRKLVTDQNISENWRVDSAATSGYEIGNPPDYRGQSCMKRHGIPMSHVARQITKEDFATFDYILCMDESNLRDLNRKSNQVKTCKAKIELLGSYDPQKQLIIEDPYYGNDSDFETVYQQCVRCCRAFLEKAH
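material = LMPTP-A | quantity = 0.625 nM enzyme | reagent = OMFP substrate, 400 µM final | buffer or medium = Bis-Tris pH 6.0, DTT, detergent | detection = endpoint fluorescence intensity from OMFP dephosphorylation | dosing = single 20 µM dose | read-out basis = % inhibition relative to no-enzyme and uninhibited control wells | control set = no-enzyme and uninhibited controls | timing = 50 min at room temperature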
SUMO1-SIM PPI = modulators of SUMO1 protein-protein interactions, primary screen, biochemical, uHTS | Small ubiquitin-related modifier 1 (Homo sapiens), P63165 | inhibition, % at 20 µM | 0.33% of 360,000 active | AID 602429, 2012 | SUMO1 binding to a labelled peptide, TR-FRET, 1 h; in the data active means inhibition above about 37%
Target sequence (P63165 whole entry, looked up): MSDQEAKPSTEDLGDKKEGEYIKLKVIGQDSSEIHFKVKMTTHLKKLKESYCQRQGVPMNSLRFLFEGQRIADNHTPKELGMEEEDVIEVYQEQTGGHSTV
DNMT1 confirm = DNMT1 methyltransferase inhibitor retest, confirmation, biochemical, molecular beacon, fluorescence, single concentration; AID 602385, 2012; DNMT1 molecular beacon HinP1I cleavage; inhibition, % at 10 µM; shares compounds with DNMT1 block; 8% of 2,300 active;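 active means average inhibition of at least 30% in the single-concentration confirmation test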
Beacon interf = beacon fluorescence artifact counter-screen | AID 602387 | DNMT1 molecular beacon spectral interference counterscreen, fluorescence 485/520 | 1% of 2,300 active | activation (fluorescence interference), % at 10 µM | shares compounds with DNMT1 block;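 active means activation of at least 30% at 10 µM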;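 further: DNMT1 catalytic domain with a HinP1I cleavage step and a FAM/dabcyl DNA beacon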
* marks the source's active call; other numbers are inactive results; x = no result given. Sampled rows, rich in hits. Any-hit rate of the full collection: about 2.3%.

SMILES	Scp-1 inhibitor	STEP inh	Rpn11 block	DNMT1 block	LMPTP inh	SUMO1-SIM PPI	DNMT1 confirm	Beacon interf
O=S(=O)(c1cccc2ccccc12)N1CCSC1	-1.6	-2.4	-0.8	0.9	0.0	-3.3	x	x
CCn1nc(C)cc1C(=O)N1CCCC(N2CCN(Cc3ccc4c(c3)OCO4)CC2)C1 (centres undefined)	-5.5	0.5	-2.1	1.3	-1.9	-1.5	x	x
COc1cccc(CN2CCC(C(=O)NC(C)c3cccc4ccccc34)CC2)c1 (centres undefined)	x	2.5	-1.8	1.4	-1.6	-2.9	x	x
CCOc1ccc(OCc2ccc(C(=O)NC(C)(C)C)o2)cc1	5.5	2.8	-2.2	48.8	-1.4	0.2	9.2	2.4
NC(=O)CC(NC(=O)Cc1ccc(Br)cc1)c1ccc(NCCc2ccc(F)cc2)c([N+](=O)[O-])c1 (centres undefined)	0.6	2.4	38.4	53.1*	1.6	-9.8	1.7	0.0
COc1ccc(-c2csc(Nc3ccc(S(N)(=O)=O)cc3)n2)cc1OC	10.4	-2.6	-0.3	63.3*	2.0	32.8	3.9	14.2
Cc1c(C)c2ccc(OCC(=O)NCc3ccccn3)cc2oc1=O	-6.3	1.5	-6.5	-0.2	-0.8	-5.4	x	x
Cc1ccc(C)c(OCC(=O)N/N=C/c2c(C)nn(-c3ccccc3)c2Cl)c1C	-10.5	4.0	1.3	53.2*	-1.8	1.3	0.3	-0.1
CCC(Sc1nc2ncccc2[nH]1)C(=O)N1CCOCC1 (centres undefined)	-6.5	0.9	-0.1	3.5	-1.8	2.5	x	x
CCOc1ccc(NC(=S)NC(=O)/C=C/c2ccc(C)cc2)c([N+](=O)[O-])c1	-10.8	2.3	3.2	53.3*	1.0	-5.1	1.5	-4.1
COc1ccc(/C=c2\s/c(=C/C(=O)c3ccc(C)cc3)[nH]c2=O)cc1OC	-10.3	-7.4	x	13.9	2.3	-14.0	x	x
COC(=O)C1CCN(C(=O)CSc2nc3nc(C)cc(C)n3n2)CC1	-1.2	-1.4	-2.6	63.3*	-0.4	-5.6	0.8	1.9
Cc1oc(-c2cc(F)ccc2F)nc1CN(C)Cc1ccc2nccnc2c1	-10.7	-0.7	1.0	6.8	1.0	-10.8	x	x
Cc1ccccc1-c1n[nH]nc1C1=CC(=O)C[C@H](c2ccc(F)cc2)C1	x	5.2	-1.2	2.9	1.1	-8.1	x	x
Cc1nn(-c2ccccc2)c2nc(-c3ccco3)cc(C(=O)O)c12	13.1	-3.0	2.1	61.0*	-0.4	29.1	2.3	-1.5
CN(C)C(=O)Oc1ccc[n+](C)c1	-8.8	0.5	0.9	60.3*	-0.4	-4.8	0.3	3.1
CC(=O)Oc1oc(-c2ccccc2)nc1C=Nc1ccc(N(C)C)cc1	-3.5	-2.4	18.8	-1.8	0.0	1.4	x	x
CN(C(=O)c1cccc(S(=O)(=O)N2CCCC2)c1)C1CCCCC1	3.6	-0.3	1.3	2.3	-1.6	-4.0	x	x
CC1=NN(c2ccccc2)C(=O)C1C(=S)SC1CC(=O)NC1=O (centres undefined)	x	6.3	-0.5	-0.5	-0.4	-15.6	x	x
O=C(COC(=O)/C=C/c1cccc(C(F)(F)F)c1)NC(c1ccccc1)c1ccccc1	-4.4	3.0	-5.4	56.1*	-1.4	-5.6	0.1	2.6
CC(/C=N/n1c(-c2ccncc2)n[nH]c1=S)=C\c1ccco1	9.8	7.9	-8.5	83.0*	9.8	20.3	2.5	3.0
COc1ccccc1C(C(=O)c1ccccc1)c1ccc(O)cc1 (centres undefined)	x	x	x	x	1.0	0.5	x	x
CN1CCc2c(sc(NC(=O)c3ccc(S(=O)(=O)N4CCCC4)cc3)c2C(N)=O)C1	4.0	-2.4	x	-6.4	2.4	-25.8	x	x
COc1ccc(S(=O)(=O)Nc2ccc(S(=O)(=O)Nc3cc(C)nc(C)n3)cc2)cc1OC	-7.9	-3.7	-1.3	75.7*	-1.6	10.8	3.3	4.1
Cc1cc(C(=O)OCC(=O)NC2CCCC2)c2ccccc2n1	5.1	1.7	1.7	-1.1	-0.6	-10.6	x	x
SMILES	Scp-1 inhibitor	STEP inh	Rpn11 block	DNMT1 block	LMPTP inh	SUMO1-SIM PPI	DNMT1 confirm	Beacon interf
Cc1cc(=O)c(C(=O)Nc2cccc(N3CCCC3=O)c2)nn1-c1ccccc1F	-5.0	1.1	-3.0	84.7*	-0.5	-9.2	1.0	2.5
CC(C)NC(=O)C(C)N1CCN(S(=O)(=O)c2ccc3ccccc3c2)CC1 (centres undefined)	7.0	-0.8	0.6	2.9	-0.4	-5.2	x	x
O=C1NC(=O)c2cc3ccccc3cc21	-5.5	-1.0	-5.7	9.6	-9.4	-33.9	x	x
O=C(C[C@H]1C/C=C\C[C@@H](Cc2ccc(F)cc2)C(=O)O[C@H](c2ccccc2)CNC1=O)N[C@@H](CO)Cc1ccccc1	-0.2	0.5	-1.2	85.0*	0.5	0.5	-0.1	-6.4
CCOc1ccc(N=Nc2c(C)noc2C)cc1	-2.3	-1.7	6.8	2.8	-0.7	10.8	x	x
COc1ccc2nc(NC(=O)c3cccc(-c4cc5ccccc5oc4=O)c3)sc2c1	0.3	2.3	0.1	57.6*	14.6	-1.3	2.3	-4.7
Cc1ccc(C2C(C#N)=C(N)N(N(C)C)C3=C2C(=O)CCC3)cc1 (centres undefined)	-16.6	-1.5	4.7	78.9*	0.0	1.5	1.7	2.0
COc1ccc(/C(C)=N/Nc2ccc(C(=O)O)cc2)c(OC)c1	-1.7	-1.8	0.5	55.8*	-1.6	-0.1	1.3	4.8
COc1cc(CNCC(C)C)cc(Br)c1OCC(=O)Nc1ccccc1	-2.4	1.0	-6.9	87.1*	0.4	0.3	2.6	3.8
COc1ccc(C(=O)Nc2nc3ccc(OC)cc3s2)cc1	4.4	-2.7	16.4	-2.2	1.2	-1.1	x	x
COc1ccc(N2CCN(c3ccc(NC(=O)NN)cc3)CC2)cc1	-6.0	-0.9	-4.1	0.4	5.8	5.8	x	x
COc1ccc(CN2CCCC(C(=O)c3cccc(OC(C)C)c3)C2)cc1Cn1cccn1 (centres undefined)	-2.7	-1.5	-0.6	-1.7	-2.4	1.2	x	x
Clc1ccc(-c2nc3c4ccccc4ccn3c2Cc2ccccc2)cc1	x	-2.1	9.3	6.4	3.6	-7.9	x	x
Oc1ccc(F)c2cccnc12	-6.9	1.3	0.5	68.5*	0.8	-1.9	2.5	2.7

Screening data deposited in PubChem by Sanford-Burnham Center for Chemical Genomics.
